# From ChEMBL document CHEMBL1125845, “Indazolinones, a new series of redox-active 5-lipoxygenase inhibitors with built-in selectivity and oral activity” (J Med Chem, 1991)
# How the values were obtained:
# Cyclooxygenase [1] = molecular target: T1, Cyclooxygenase (Rattus norvegicus, UniProt P35355+Q63921); test: In vitro inhibition of PGE-2 production was measured in rat blood; assay type: functional
# T1 sequence (P35355 whole entry): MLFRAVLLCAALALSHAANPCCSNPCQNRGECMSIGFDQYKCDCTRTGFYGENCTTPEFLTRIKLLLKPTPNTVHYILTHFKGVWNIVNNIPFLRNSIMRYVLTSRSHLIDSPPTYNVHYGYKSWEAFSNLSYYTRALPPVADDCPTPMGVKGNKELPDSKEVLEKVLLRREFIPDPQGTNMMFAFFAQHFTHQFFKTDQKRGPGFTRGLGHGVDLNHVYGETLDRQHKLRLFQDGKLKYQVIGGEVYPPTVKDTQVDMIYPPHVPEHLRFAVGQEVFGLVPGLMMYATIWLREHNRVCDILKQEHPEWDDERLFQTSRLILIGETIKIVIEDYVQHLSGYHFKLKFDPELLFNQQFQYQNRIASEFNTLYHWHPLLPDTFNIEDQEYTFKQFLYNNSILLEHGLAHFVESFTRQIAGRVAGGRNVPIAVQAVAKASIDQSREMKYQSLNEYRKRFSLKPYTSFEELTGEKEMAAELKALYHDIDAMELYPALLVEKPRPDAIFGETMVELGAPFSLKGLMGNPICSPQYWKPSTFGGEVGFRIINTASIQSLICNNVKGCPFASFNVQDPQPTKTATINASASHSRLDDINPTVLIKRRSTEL
# T1 sequence (Q63921 whole entry): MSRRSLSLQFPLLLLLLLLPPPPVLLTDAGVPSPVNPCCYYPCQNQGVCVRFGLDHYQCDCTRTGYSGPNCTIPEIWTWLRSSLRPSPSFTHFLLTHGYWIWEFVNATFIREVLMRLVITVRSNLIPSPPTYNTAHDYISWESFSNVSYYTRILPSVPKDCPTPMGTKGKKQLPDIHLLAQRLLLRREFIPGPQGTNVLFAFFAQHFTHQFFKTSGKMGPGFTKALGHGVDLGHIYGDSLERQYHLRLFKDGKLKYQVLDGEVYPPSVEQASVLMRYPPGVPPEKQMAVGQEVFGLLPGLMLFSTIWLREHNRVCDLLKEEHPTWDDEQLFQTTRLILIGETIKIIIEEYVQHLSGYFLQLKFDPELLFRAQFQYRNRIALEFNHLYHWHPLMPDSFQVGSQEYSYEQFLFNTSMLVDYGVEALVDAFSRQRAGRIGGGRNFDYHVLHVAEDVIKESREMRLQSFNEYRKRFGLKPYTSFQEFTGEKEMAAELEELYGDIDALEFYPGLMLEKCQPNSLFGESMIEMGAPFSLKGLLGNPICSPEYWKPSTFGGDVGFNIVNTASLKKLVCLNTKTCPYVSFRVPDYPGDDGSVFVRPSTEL
# [2] = molecular target: T2, Polyunsaturated fatty acid 5-lipoxygenase (Rattus norvegicus, UniProt P12527); test: In vitro inhibition of LTB4 production was measured in rat blood; assay type: functional
# T2 sequence (P12527 whole entry): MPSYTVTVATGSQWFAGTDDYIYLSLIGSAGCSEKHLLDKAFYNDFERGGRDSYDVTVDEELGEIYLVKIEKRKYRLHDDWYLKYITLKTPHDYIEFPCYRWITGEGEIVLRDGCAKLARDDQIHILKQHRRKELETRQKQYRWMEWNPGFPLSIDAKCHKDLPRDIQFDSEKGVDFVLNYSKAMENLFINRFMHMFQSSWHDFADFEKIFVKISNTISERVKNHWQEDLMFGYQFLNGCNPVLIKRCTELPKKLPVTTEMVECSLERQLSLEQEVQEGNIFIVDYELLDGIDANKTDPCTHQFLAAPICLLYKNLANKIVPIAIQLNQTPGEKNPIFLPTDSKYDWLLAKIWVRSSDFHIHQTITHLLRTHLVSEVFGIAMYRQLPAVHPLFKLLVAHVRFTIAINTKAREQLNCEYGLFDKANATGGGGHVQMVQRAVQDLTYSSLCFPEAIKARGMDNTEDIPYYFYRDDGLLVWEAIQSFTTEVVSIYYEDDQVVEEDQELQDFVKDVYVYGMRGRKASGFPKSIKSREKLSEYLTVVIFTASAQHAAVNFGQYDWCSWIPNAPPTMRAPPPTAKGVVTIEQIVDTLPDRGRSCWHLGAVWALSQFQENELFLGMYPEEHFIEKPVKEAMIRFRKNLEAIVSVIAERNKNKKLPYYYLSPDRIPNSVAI
# How it was run: (§1)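 Pooled heparinized blood from male Alderley Park Wistar rats (vena cava) held on ice; preincubated with compound in DMSO (1% final) 15 min at 37 °C, then A23187 (20 µg/mL) added for a further 15 min; stopped with cocktail of indomethacin, EGTA and azide; plasma LTB4 and PGE2 by radioimmunoassay. IC50 by nonlinear regression from two experiments.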
# [3] = molecular target: Polyunsaturated fatty acid 5-lipoxygenase (Canis lupus familiaris); test: Ex vivo inhibition of LTB4 production was measured in dog blood
# Canis familiaris = species on record: Canis familiaris; test: In vitro test for the induction of the production of methemoglobin (MHb) in dog blood; assay type: functional, Canis lupus familiaris
# How it was run: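 Pooled heparinized dog blood (leg vein) incubated with compound for 2 h at 37 °C; methemoglobin quantified by cooximeter.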
# Cyclooxygenase [4] = molecular target: T1, Cyclooxygenase; test: In vitro inhibition of PGE-2 (PG) production in rat blood; 3-30; assay type: functional; how it was run: as §1
SMILES,IC50 (Cyclooxygenase [1]) [µM],IC50 [2] [nM],ED50 [3] [mg/kg],further results
O=c1c2ccccc2[nH]n1-c1ccccc1,2.7,,,
O=c1c2ccccc2[nH]n1Cc1ccccc1,18,,,
c1ccc(COc2[nH]nc3ccccc23)cc1,,> 30000,,
O=c1[nH]n(-c2ccccc2)c2ccccc12,,30000,,
Cn1c2ccccc2c(=O)n1Cc1ccccc1,,> 30000,> 100,
Oc1n[nH]c2ccccc12,30,,,ED25 (Canis familiaris): 40 µM
Cc1ccc(Cn2[nH]c3ccccc3c2=O)cn1,21,2500,10,
O=c1c2ccccc2[nH]n1Cc1c[nH]c2ccccc12,94,,,
C[C@H](c1cccc2ccccc12)n1[nH]c2ccccc2c1=O,400,1400,> 100,
Cc1ccncc1Cn1[nH]c2ccccc2c1=O,> 30,3000,5,
O=c1c2ccccc2[nH]n1Cc1ccc2ccccc2c1,18,,,
O=c1c2ccccc2[nH]n1CCCc1ccccc1,3.8,540,> 100,
O=c1c2ccccc2[nH]n1Cc1cccnc1,> 300,,,ED25 (Canis familiaris): 7.5 µM
O=c1c2ccccc2[nH]n1Cc1ccccn1,67,,,
C[C@@H](c1cccc2ccccc12)n1[nH]c2ccccc2c1=O,48,11000,,
O=c1c2ccccc2[nH]n1Cc1cccnc1Cl,12,1400,5,
Cn1[nH]c2ccccc2c1=O,17,,,ED25 (Canis familiaris): 10 µM
O=c1c2ccccc2[nH]n1Cc1cncc(Br)c1,39,1000,10,
CCCCCNC(=O)c1cccc2[nH]n(Cc3cccnc3)c(=O)c12,,,,ED25 (Canis familiaris): >250 µM
O=c1c2ccccc2[nH]n1CCc1ccccc1,15,,,
O=c1c2ccccc2[nH]n1Cc1ccc(Cl)nc1,,< 1000,15,IC50 (Cyclooxygenase [4]): 3 µM

SMILES,IC50 (Cyclooxygenase [1]) [µM],IC50 [2] [nM],ED50 [3] [mg/kg],further results
O=c1c2ccccc2[nH]n1CCCCc1ccccc1,26,780,> 100,
O=c1c2ccccc2[nH]n1Cc1cncs1,> 100,,,
O=c1c2ccccc2[nH]n1Cc1ccco1,13,,,
O=c1c2ccccc2[nH]n1Cc1cccs1,26,,,
O=c1c2ccccc2[nH]n1Cc1ccncc1,280,,,
O=c1c2ccccc2[nH]n1Cc1cccc2ccccc12,100,610,> 100,
Cc1ncccc1Cn1[nH]c2ccccc2c1=O,58,2600,10,
CCCCCNC(=O)c1cccc2[nH]n(C)c(=O)c12,,,,ED25 (Canis familiaris): >250 µM
Cc1cncc(Cn2[nH]c3ccccc3c2=O)c1,81,1800,15,
COc1ccc(Cn2[nH]c3ccccc3c2=O)cn1,,,,IC50 (Cyclooxygenase [4]): 3 µM
Cn1[nH]c(=O)c2ccccc21,20,3000,> 100,
COc1nn(Cc2ccccc2)c2ccccc12,,> 30000,,
Cn1c(=O)c2ccccc2n1Cc1ccccc1,,> 30000,,
CCCCCNC(=O)c1cccc2n[nH]c(O)c12,,,,ED25 (Canis familiaris): >250 µM
O=c1[nH]n(Cc2ccccc2)c2ccccc12,31,3400,,
O=c1cc(-c2ccccc2)oc2cc(O)c(O)c(O)c12 [BAICALEIN],50,,,
NC1=NN(c2cccc(C(F)(F)F)c2)CC1 [BW-755C],5,,,
CC(Cc1ccc(O)c(O)c1)C(C)Cc1ccc(O)c(O)c1 (stereo unspecified) [NORDIHYDROGUAIARETIC ACID],30,,,
O=C1CCN(c2ccccc2)N1 [PHENIDONE],3,,,
O=c1c(O)c(-c2ccc(O)c(O)c2)oc2cc(O)cc(O)c12 [QUERCETIN],50,,,
